Here are results for 9 compounds from publication PMC5388449 (Journal of electroanalytical chemistry (Lausanne, …, 2016).

Assay [1] addresses T1, peanut agglutinin (PNA) (Arachis hypogaea, UniProt P02872).
T1 sequence (P02872 24-273): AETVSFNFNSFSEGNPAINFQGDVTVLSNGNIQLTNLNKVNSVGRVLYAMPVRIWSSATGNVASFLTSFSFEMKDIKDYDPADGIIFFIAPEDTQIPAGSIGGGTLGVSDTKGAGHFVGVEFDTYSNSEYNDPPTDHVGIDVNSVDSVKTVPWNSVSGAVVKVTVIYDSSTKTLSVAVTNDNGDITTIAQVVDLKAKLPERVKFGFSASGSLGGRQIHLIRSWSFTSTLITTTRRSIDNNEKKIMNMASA
As to the kind of experiment: EIS negative control: PNA exposed to SAMs of thiolated mannosides on gold wire. The conditions noted are these: single-component SAM of Man-C8-SH on gold wire, 0.5 μM PNA. The format is binding. A digest of the protocol:
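Gold wires cleaned in nitric acid, then 0.5 M NaBH4 for 17 h. SAMs formed from thiolated mannoside, alone or with TEG-SH (1.0 mM total in methanol), 17 h at room temperature. Lectin in 10 mM Tris pH 7.4 with 0.1 M NaCl, 1 mM CaCl2, 1 mM MnCl2; 1 h at room temperature, then rinsed. EIS run at 5.0 mm exposed wire in 5 mM 1:1 ferri/ferrocyanide in 10 mM Tris pH 7.4, 100 kHz–1 Hz, 0.22 V vs Ag/AgCl. Rct obtained by Randles-circuit fit of Nyquist plots.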

Assay [2] deals with Concanavalin A (Con A) (Canavalia ensiformis, UniProt P02866). As to the kind of experiment: biochemical. The format is binding, Canavalia ensiformis (Jack Bean). As to conditions: for ΔRct (Rct after Con A immobilization – Rct before): single-component SAM on gold wire.
In assay [3] the target is Con A. The conditions noted are these: SPR, cited from earlier work.
Assay [4] addresses Con A. The conditions noted are these: QCM, cited from earlier work.
Assay [5] relates to Con A. As to conditions: ITC, in solution; cited from earlier work. A general note: In ITC the heat of successive injections is recorded.
Assay [6] addresses Con A. As to conditions: ITC, depending on ligand density on nanoparticles surface; cited from earlier work.

Like-named read-outs stand apart in the source and are kept apart here.

As a reminder, the Kd is the concentration at which binding is half-saturated. Consider `OC[C@H]1O[C@H](OCCCCCCCCS)[C@@H](O)[C@@H](O)[C@@H]1O` [A, 8-mercaptooctyl α-D-mannopyranoside], for which the “increase in Rct value” in assay [1] is “negligible increase”. In assay [2], the affinity, expressed as Kd, was 70 ± 19 nM. Also, the ΔRct in assay [2] (mixed SAM 1:4 Man-C8-SH/TEG-SH on gold wire, 0.5 μM Con A, 1 h) is 495 ± 15 Ω. In addition, the “ΔRct (Rct after Con A immobilization – Rct before)” value in assay [2] (0.5 μM Con A, 1 h) was 299 ± 51 Ω.

`OC[C@H]1O[C@H](O[C@@H]2[C@H](O)[C@@H](OCCCCCCCCS)O[C@H](CO)[C@H]2O)[C@@H](O)[C@@H](O)[C@@H]1O` [B, 8-Mercaptooctyl 3-O-(α-D-mannopyranosyl)-α-D-mannopyranoside] returned a Kd in assay [2] of 75 ± 20 nM.

Usually Hill coefficient stands for the slope factor of the fitted curve. In assay [2], `OC[C@H]1O[C@H](OC[C@H]2O[C@H](OCCCCCCCCS)[C@@H](O)[C@@H](O)[C@@H]2O)[C@@H](O)[C@@H](O)[C@@H]1O` [C, 8-Mercaptooctyl 6-O-(α-D-mannopyranosyl)-α-D-mannopyranoside] had a Hill coefficient of 0.73 ± 0.17, a dissociation constant (Kd) of 14 ± 4 nM and an LOD of 6 nM.

In assay [2], `OC[C@H]1O[C@H](OC[C@H]2O[C@H](OCCCCCCCCS)[C@@H](O)[C@@H](O[C@H]3O[C@H](CO)[C@@H](O)[C@H](O)[C@@H]3O)[C@@H]2O)[C@@H](O)[C@@H](O)[C@@H]1O` [D, 8-Mercaptooctyl 3,6-di-O-(α-D-mannopyranosyl)-α-D-mannopyranoside] came in with a Hill coefficient of 0.55 ± 0.05, a Kd of 30 ± 5 nM and an LOD of 13 nM.

In assay [2], `OC[C@H]1O[C@H](OC[C@H]2O[C@H](OCCCCCCCCS)[C@@H](O)[C@@H](O)[C@@H]2O[C@H]2O[C@H](CO)[C@@H](O)[C@H](O)[C@@H]2O)[C@@H](O)[C@@H](O)[C@@H]1O` [E, 8-Mercaptooctyl 4,6-di-O-(α-D-mannopyranosyl)-α-D-mannopyranoside] showed a Hill coefficient of 0.50 ± 0.06, a Kd of 81 ± 31 nM and an LOD of 11 nM.

As for `OCCOCCOCCS` [TEG-SH, 8-mercapto-3,6-dioxaoctanol, reference compound], the “ΔRct (Rct after Con A immobilization – Rct before)” value in assay [2] (0.5 μM Con A, 1 h) was 63 ± 13 Ω.

Turning to `OC[C@H]1OC(O)[C@@H](O)[C@@H](O)[C@@H]1O` (stereo partly shown) [mannose], the dissociation constant (Kd) was 78 nM in assay [3] (mannose functionalized on a gold surface, multivalent interactions); 135 to 400 nM in assay [3] (mannose–Con A interaction); 71 nM in assay [4] (1:2 binding of Con A to mannose); 250 to 400 nM in assay [4] (mannose–Con A interaction).

On to `CO[C@H]1O[C@H](CO)[C@@H](O)[C@H](O)[C@@H]1O` [methyl α-D-mannopyranoside], for which, in assay [5], the Ka is 0.82 × 10^4 and the Kd is 122000 nM.

As for dimannose, the Kd in assay [6] was 35 to 175 nM.
